Reference: ChEMBL document CHEMBL3785040, “Syntheses and Biological Evaluations of Highly Functionalized Hydroxamate Containing and N-Methylthio Monobactams as Anti-Tuberculosis and β-Lactamase Inhibitory Agents” (Medchemcomm, 2016)
Values after ≈ are worked out from the molar mass of the structure shown. Active and inactive are the calls of the source. The calls are words filed in the database; no cut-off is given here.

What was measured:
[1] = Inhibition of purified beta-lactamase CTX-M-14 (unknown origin) using nitrocefin as substrate preincubated for 10 mins followed by substrate addition
Method in brief: (§1)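 Test compound was preincubated 10 min with enzyme, then substrate was added and optical density was followed over time to determine Ki (μM). CTX-M-14 (class A), Oxa-48 (class D) and NDM-1 (class B) were purified enzymes; VIM-1 (class B) was a lysate. NDM-1 used imipenem as substrate; the other three used nitrocefin.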

[2] = tested on: Mycobacterium tuberculosis; test: Antituberculosis activity against Mycobacterium tuberculosis H37Rv in 7H12 medium incubated for 4 days by Microplate Alamar Blue assay; type: functional; conditions: 96 h
Method in brief: (§2)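 MICs in μM were determined against M. tuberculosis H37Rv by Microplate Alamar Blue assay. Line 2 used 7H12 medium, which is 7H9 medium plus casitone, palmitic acid, albumin and catalase.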

[3] = Inhibition of purified beta-lactamase NDM-1 (unknown origin) using imipenem as substrate preincubated for 10 mins followed by substrate addition; method in brief: as §1
[4] = Inhibition of purified beta-lactamase Oxa-48 (unknown origin) using nitrocefin as substrate preincubated for 10 mins followed by substrate addition; method in brief: as §1
[5] = tested on: Mycobacterium tuberculosis; test: Antituberculosis activity against Mycobacterium tuberculosis H37Rv in glycerol-alanine salts medium incubated for 4 days by Microplate Alamar Blue assay; type: functional; conditions: 96 h; method in brief: as §2
[6] = Inhibition of beta-lactamase VIM-1 lysate (unknown origin) using nitrocefin as substrate preincubated for 10 mins followed by substrate addition; method in brief: as §1
Mycolicibacterium vaccae = test: Antibacterial activity against Mycobacterium vaccae IMET 10670 incubated for 18 to 24 hrs measured after 24 to 48 hrs by agar diffusion assay; type: functional, organism-based
Method in brief: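 Kirby–Bauer agar diffusion assay; the read-out is the diameter of the inhibition zone in mm.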

In the case of `CSN1C(=O)[C@@H](NC(=O)Cc2ccccc2)[C@@H]1N(OCc1ccccc1)C(=O)c1ccccc1` (racemic), the Ki [1] is reported as > 160 µM, the MIC [2] is reported as 47.3 µM (≈ 22.5 µg/mL) and the Ki [3] is reported as 0.07 µM. It also gave a Ki [4] of 1.95 µM, an MIC [5] of 11.6 µM and a Ki [6] of 2.86 µM.
For `CC(C)(C)[Si](C)(C)ON(C(=O)c1ccccc1)[C@@H]1NC(=O)[C@H]1NC(=O)COc1ccccc1` (racemic), the Ki [1] was > 160 µM, the Ki [3] was 0.96 µM and the Ki [4] was > 160 µM. The Ki [6] was 31.2 µM.
With `C=CCON(C(=O)c1cc([N+](=O)[O-])cc(C(F)(F)F)c1)C1CC(=O)N1SC` (racemic) the Ki [1] was > 160 µM, the Ki [3] was 0.04 µM and the Ki [4] was > 160 µM. The Ki [6] was 59.3 µM.
Work on `CSN1C(=O)CC1N(OCc1ccccc1)C(=O)c1cc([N+](=O)[O-])cc(C(F)(F)F)c1` (racemic) yielded an MIC [2] of 23.4 µM (≈ 10.6 µg/mL) and an MIC [5] of 5.92 µM.
In the case of `C[C@@H](O[Si](C)(C)C(C)(C)C)[C@H]1C(=O)N[C@@H]1N(O)C(=O)c1ccccc1`, the Ki [1] is reported as 0.32 µM, the MIC [2] is reported as > 50 µM and the Ki [3] is reported as > 160 µM. For the same compound, the Ki [4] was > 160 µM, the MIC [5] was > 50 µM and the Ki [6] was > 160 µM.
With `CCOc1ccc(C(=O)N(OCc2ccccc2)C2CC(=O)N2SC)cc1` (racemic) the Ki [1] was > 160 µM, the MIC [2] was > 100 µM and the Ki [3] was 0.07 µM. For the same compound, the Ki [4] was > 160 µM, the MIC [5] was 34.8 µM and the Ki [6] was > 160 µM.
For `CC(=O)O[C@@H]1NC(=O)[C@H]1NC(=O)COc1ccccc1`, the Ki [1] was > 160 µM, the Ki [3] was 5.87 µM and the Ki [4] was > 160 µM. The Ki [6] was > 160 µM.
In the case of `CSN1C(=O)CC1N(OCc1ccccc1)C(=O)c1ccc([N+](=O)[O-])cc1` (racemic), the Ki [1] is reported as > 160 µM, the MIC [2] is reported as > 100 µM and the Ki [3] is reported as 0.97 µM. For the same compound, the Ki [4] was > 160 µM, the MIC [5] was 24.2 µM and the Ki [6] was > 160 µM.
With `O=C(Cc1ccccc1)N[C@@H]1C(=O)N[C@H]1N(OCc1ccccc1)C(=O)c1ccccc1` the Ki [1] was > 160 µM, the MIC [2] was > 100 µM and the Ki [3] was 5.54 µM. The Ki [4] was > 160 µM, the MIC [5] was 6.05 µM and the Ki [6] was > 160 µM.
Work on `CSN1C(=O)[C@@H](NC(=O)Cc2ccccc2)[C@@H]1OC(C)=O` yielded an MIC [2] of 47.6 µM (≈ 14.7 µg/mL) and an MIC [5] of 10.7 µM.
For `CSN1C(=O)CC1N(OCc1ccccc1)C(=O)c1ccccc1` (racemic), the MIC [2] was > 50 µM and the MIC [5] was 17.9 µM.
For `C[C@H]1COC2(CCN(c3nc(=O)c4cc(C(F)(F)F)cc([N+](=O)[O-])c4s3)CC2)O1` [BTZ-043], the MIC [2] was < 0.004 µM and the MIC [5] was < 0.004 µM.
With `C=CCON(C(=O)c1ccc([N+](=O)[O-])cc1)C1CC(=O)N1` (racemic) the Ki [1] was > 160 µM, the Ki [3] was > 160 µM and the Ki [4] was > 160 µM. The Ki [6] was > 160 µM.
In the case of `C=CCON(C(=O)c1ccc([N+](=O)[O-])cc1)C1CC(=O)N1SC` (racemic), the Ki [1] is reported as 0.64 µM, the Ki [3] is reported as 0.03 µM and the Ki [4] is reported as > 160 µM. The Ki [6] was 22.7 µM.
In the case of `O=C1CC(N(OCc2ccccc2)C(=O)c2cc([N+](=O)[O-])cc(C(F)(F)F)c2)N1` (racemic), the MIC [2] is reported as 44.7 µM (≈ 18.3 µg/mL) and the MIC [5] is reported as 30.3 µM.
With `C=CCON(C(=O)c1cc([N+](=O)[O-])cc(C(F)(F)F)c1)C1CC(=O)N1` (racemic) the Ki [1] was > 160 µM, the Ki [3] was > 160 µM and the Ki [4] was 1.93 µM. For the same compound, the Ki [6] was > 160 µM.
With `CC(C)(C)[Si](C)(C)N1C(=O)CC1N(OCc1ccccc1)C(=O)c1ccccc1` (racemic) the Ki [1] was > 160 µM, the MIC [2] was 49.2 µM (≈ 20.2 µg/mL) and the Activity (Mycolicibacterium vaccae) was “inactive”. The Ki [3] was > 160 µM, the Ki [4] was 1.72 µM and the MIC [5] was 0.28 µM. For the same compound, the Ki [6] was > 160 µM.
For `O=C(COc1ccccc1)N[C@@H]1C(=O)N[C@H]1N(OCc1ccccc1)C(=O)c1ccccc1`, the Ki [1] was 0.05 µM, the MIC [2] was 5.93 µM (≈ 2.64 µg/mL) and the Ki [3] was > 160 µM. For the same compound, the Ki [4] was > 160 µM, the MIC [5] was < 0.195 µM and the Ki [6] was > 160 µM.
In the case of `CO[C@H]1/C=C/O[C@@]2(C)Oc3c(C)c(O)c4c(O)c(c(/C=N/N5CCN(C)CC5)c(O)c4c3C2=O)NC(=O)/C(C)=C\C=C\[C@H](C)[C@H](O)[C@@H](C)[C@@H](O)[C@@H](C)[C@H](OC(C)=O)[C@@H]1C` [RIFAMPIN], the MIC [2] is reported as 0.05 µM (≈ 0.0411 µg/mL) and the MIC [5] is reported as 0.04 µM.
For `C[C@@H](O[Si](C)(C)C(C)(C)C)[C@H]1C(=O)N[C@@H]1N(OCc1ccccc1)C(=O)c1ccccc1`, the Ki [1] was 0.25 µM, the MIC [2] was > 100 µM and the Ki [3] was > 160 µM. For the same compound, the Ki [4] was > 160 µM, the MIC [5] was > 100 µM and the Ki [6] was > 160 µM.
In the case of `CSN1C(=O)[C@H]([C@@H](C)O[Si](C)(C)C(C)(C)C)[C@H]1N(OCc1ccccc1)C(=O)c1ccccc1`, the Ki [1] is reported as 0.4 µM, the MIC [2] is reported as 10.3 µM (≈ 5.14 µg/mL) and the Activity (Mycolicibacterium vaccae) is reported as “inactive”. For the same compound, the Ki [3] was > 160 µM, the Ki [4] was > 160 µM and the MIC [5] was 0.753 µM. For the same compound, the Ki [6] was > 160 µM.
In the case of `CSN1C(=O)[C@@H](NC(=O)COc2ccccc2)[C@@H]1N(OCc1ccccc1)C(=O)c1cc([N+](=O)[O-])cc(C(F)(F)F)c1` (racemic), the Ki [1] is reported as > 160 µM, the MIC [2] is reported as > 100 µM and the Ki [3] is reported as 0.15 µM. For the same compound, the Ki [4] was > 160 µM, the MIC [5] was 64.1 µM and the Ki [6] was > 160 µM.
With `CSN1C(=O)[C@@H](NC(=O)COc2ccccc2)[C@@H]1N(OCc1ccccc1)C(=O)c1ccccc1` (racemic) the Ki [1] was > 160 µM, the MIC [2] was 6 µM (≈ 2.95 µg/mL) and the Activity (Mycolicibacterium vaccae) was “inactive”. The Ki [3] was 0.06 µM, the Ki [4] was > 160 µM and the MIC [5] was > 50 µM. For the same compound, the Ki [6] was > 160 µM.
With `C[C@@H](O)[C@H]1C(=O)N[C@@H]1N(OCc1ccccc1)C(=O)c1ccccc1` the Ki [1] was > 160 µM, the MIC [2] was > 100 µM and the Ki [3] was > 160 µM. For the same compound, the Ki [4] was > 160 µM, the MIC [5] was > 100 µM and the Ki [6] was > 160 µM.
In the case of `CCOc1ccc(C(=O)N(OCc2ccccc2)C2CC(=O)N2)cc1` (racemic), the Ki [1] is reported as > 160 µM, the MIC [2] is reported as > 100 µM and the Ki [3] is reported as > 160 µM. The Ki [4] was > 160 µM, the MIC [5] was 49.3 µM and the Ki [6] was > 160 µM.
